Test results as given in ChEMBL document CHEMBL4138113, “Novel propanamides as fatty acid amide hydrolase inhibitors” (Eur J Med Chem, 2017).
Active and inactive are the calls of the source. The rule behind the calls is not given here.

How the values were obtained:
[1] = biological target: T1, Fatty-acid amide hydrolase 1 (Homo sapiens, UniProt O00519); experiment: Inhibition of FAAH (unknown origin) expressed in human HeLa cells using [3H]AEA as substrate after 2 hrs by liquid scintillation counting analysis; assay type: cell-based
T1 sequence (O00519 whole entry): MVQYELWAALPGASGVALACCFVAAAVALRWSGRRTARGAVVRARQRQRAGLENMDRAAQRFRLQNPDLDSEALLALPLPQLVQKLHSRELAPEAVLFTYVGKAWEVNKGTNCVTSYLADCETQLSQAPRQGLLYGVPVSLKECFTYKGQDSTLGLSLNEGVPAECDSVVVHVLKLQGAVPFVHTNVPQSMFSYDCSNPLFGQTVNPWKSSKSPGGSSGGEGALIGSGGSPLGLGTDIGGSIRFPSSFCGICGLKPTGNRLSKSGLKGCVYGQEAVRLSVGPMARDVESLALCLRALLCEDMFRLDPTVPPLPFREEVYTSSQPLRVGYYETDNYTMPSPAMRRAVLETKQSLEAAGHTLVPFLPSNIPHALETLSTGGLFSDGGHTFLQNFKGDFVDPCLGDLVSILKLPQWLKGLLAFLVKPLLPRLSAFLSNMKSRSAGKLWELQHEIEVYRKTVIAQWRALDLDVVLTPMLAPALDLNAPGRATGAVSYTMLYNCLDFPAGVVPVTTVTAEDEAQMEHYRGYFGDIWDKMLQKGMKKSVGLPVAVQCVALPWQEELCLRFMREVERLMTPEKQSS

[2] = biological target: T2, Prostaglandin G/H synthase 1 (Ovis aries) (UniProt P05979); experiment: Inhibition of ovine COX1 using arachidonic acid as substrate after 5 mins
T2 sequence (whole entry): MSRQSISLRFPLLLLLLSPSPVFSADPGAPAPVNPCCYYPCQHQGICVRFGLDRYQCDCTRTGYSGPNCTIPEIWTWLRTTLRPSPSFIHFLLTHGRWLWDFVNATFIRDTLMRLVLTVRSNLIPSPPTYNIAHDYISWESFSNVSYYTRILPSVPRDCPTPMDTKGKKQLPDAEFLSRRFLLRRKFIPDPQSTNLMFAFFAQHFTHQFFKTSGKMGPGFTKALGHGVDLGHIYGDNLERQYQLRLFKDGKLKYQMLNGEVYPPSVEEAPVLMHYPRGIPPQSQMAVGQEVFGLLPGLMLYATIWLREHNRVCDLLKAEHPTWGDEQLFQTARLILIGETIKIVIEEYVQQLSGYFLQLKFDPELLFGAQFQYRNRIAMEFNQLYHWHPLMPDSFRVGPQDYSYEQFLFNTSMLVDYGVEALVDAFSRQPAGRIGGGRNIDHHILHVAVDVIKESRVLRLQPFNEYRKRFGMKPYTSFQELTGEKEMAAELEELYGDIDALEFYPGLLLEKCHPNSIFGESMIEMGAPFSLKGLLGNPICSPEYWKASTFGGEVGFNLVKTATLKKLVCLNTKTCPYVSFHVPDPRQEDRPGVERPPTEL
Summary of the method: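 Oxygen-electrode assay at room temperature in 0.1 M Tris-HCl, pH 7.4, with 1 µM haematin, 2 mM phenol, 5 mM EDTA and 10 µM (final) arachidonic acid or 2-AG. Compound in EtOH was added and a 5 min baseline recorded. The reaction was started with ovine COX-1 or human recombinant COX-2 (200 U), and oxygen consumption was read in 10 s blocks. Means ± SEM, n = 3-4.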

[3] = biological target: T3, Fatty-acid amide hydrolase 1 (Rattus norvegicus) (UniProt P97612); experiment: Reversible inhibition of rat brain FAAH at 0.03 to 1 uM using [3H]AEA as substrate preincubated for 60 mins followed by 20 fold compound dilution and subsequent substrate addition by liquid scintillation counting analysis
T3 sequence (whole entry): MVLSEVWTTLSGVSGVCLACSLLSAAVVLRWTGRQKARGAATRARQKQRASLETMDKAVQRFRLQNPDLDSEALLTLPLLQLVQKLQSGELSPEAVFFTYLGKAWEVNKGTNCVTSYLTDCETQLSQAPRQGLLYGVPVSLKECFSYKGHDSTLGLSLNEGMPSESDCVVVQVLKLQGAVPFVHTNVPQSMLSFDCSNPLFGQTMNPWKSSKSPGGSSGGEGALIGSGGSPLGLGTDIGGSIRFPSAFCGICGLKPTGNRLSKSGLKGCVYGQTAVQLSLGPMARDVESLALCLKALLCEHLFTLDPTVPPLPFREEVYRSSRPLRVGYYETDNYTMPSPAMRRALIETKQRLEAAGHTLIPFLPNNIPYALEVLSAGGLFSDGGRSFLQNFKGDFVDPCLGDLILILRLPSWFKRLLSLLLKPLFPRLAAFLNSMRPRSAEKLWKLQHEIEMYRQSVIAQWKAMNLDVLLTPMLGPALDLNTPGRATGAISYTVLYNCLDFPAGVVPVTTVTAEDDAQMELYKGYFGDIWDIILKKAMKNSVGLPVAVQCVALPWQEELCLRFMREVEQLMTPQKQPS
Summary of the method: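 Rat brain homogenate at 20-fold normal strength was preincubated with vehicle or compound for 60 min, then diluted 20-fold and assayed with [3H]AEA for 10 min at 37 °C. In parallel, compound was added to vehicle-preincubated aliquots at the post-dilution free concentrations and at the undiluted final concentrations. Tritium was counted after charcoal separation.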

**Q.** What does the source list for Cc1cccnc1NC(=O)C(C)c1ccc(Nc2ccnc(C(F)(F)F)c2)cc1 (stereo not drawn)?
**A.** IC50 [1]: 2.2 to 6.5 µM; inhibition [2]: inactive

**Q.** Which inhibition [3] does the source give for CC(C(=O)Nc1ncccc1Cl)c1ccc(Nc2ccnc(C(F)(F)F)c2)cc1 (stereo not drawn) here?
**A.** Active
